Bioassay records as filed in PubChem BioAssay.
LMPTP inh: LMPTP (human) inhibition; P24666; recombinant LMPTP-A, OMFP fluorogenic substrate, fluorescence intensity; inhibition, % at 20 µM; 360,000 tested, 0.22% active;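 active means compounds that cut the enzyme signal by at least half of the control window in the single-dose screen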;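 further: plate controls were DMSO wells with enzyme plus substrate for no effect and substrate without enzyme for full effect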
Target sequence (P24666 whole entry, looked up): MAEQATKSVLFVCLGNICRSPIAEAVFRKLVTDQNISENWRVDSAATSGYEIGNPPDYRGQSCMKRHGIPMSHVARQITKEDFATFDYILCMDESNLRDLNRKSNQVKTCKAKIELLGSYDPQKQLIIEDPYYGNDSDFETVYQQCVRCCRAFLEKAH
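Buffer or medium: Bis-Tris pH 6.0, DTT, detergent; Assay system: LMPTP-A enzyme; Quantity: 0.625 nM enzyme; Detection: endpoint fluorescence intensity; Times: 50 min dark incubation at room temperature; Controls: substrate-only low control, DMSO enzyme-plus-substrate high control; Doses: single 20 µM dose; Read-out: percent inhibition versus substrate-only and uninhibited controls; Reagent: 400 µM OMFP.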
STEP block: blocks human striatal-enriched tyrosine phosphatase. P54829. recombinant STEP, OMFP fluorogenic substrate, fluorescence. inhibition, % at 20 µM. AID 588621. 360,000 tested, 0.25% active;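 active means inhibition at 20 µM, scaled per plate between control wells, above about 37%, limit read from the data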;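 further: 0% = DMSO with enzyme and substrate and 100% = substrate only without enzyme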
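medium = Bis-Tris buffer pH 6.0, 2.5 mM DTT, 0.005% Tween 20 | test system = STEP (striatal-enriched tyrosine phosphatase) enzyme, cell-free | measure = normalized % inhibition | compound dosing = 20 µM, 1% DMSO | also added = 25 µM OMFP | schedule = reaction 20 min, ambient temperature | measured by = fluorescence read at 480 nm ex / 540 nm em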
SUMO1 PPI mod: SUMO1-SIM interaction modulation. AID 602429. P63165. inhibition, % at 20 µM. 360,000 tested, 0.33% active. SUMO1 binding to a labelled peptide, TR-FRET, 1 h; in the data active means inhibition above about 37%
Target sequence (P63165 whole entry, looked up): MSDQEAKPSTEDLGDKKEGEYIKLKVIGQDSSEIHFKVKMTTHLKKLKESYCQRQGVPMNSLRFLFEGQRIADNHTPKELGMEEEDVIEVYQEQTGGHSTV
Scp-1 inhibitor: inhibitors of human Scp-1 phosphatase; inhibition, % at 20 µM; Q9GZU7; AID 493091; Recombinant Scp1, phosphopeptide, malachite green phosphate absorbance; 340,000 tested, 0.88% active;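 active means inhibition above about 50% at 20 µM, limit read from the data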;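 further: plate controls were DMSO wells with enzyme for no effect and wells lacking enzyme for full effect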
Target sequence (Q9GZU7 76-261 limits assumed): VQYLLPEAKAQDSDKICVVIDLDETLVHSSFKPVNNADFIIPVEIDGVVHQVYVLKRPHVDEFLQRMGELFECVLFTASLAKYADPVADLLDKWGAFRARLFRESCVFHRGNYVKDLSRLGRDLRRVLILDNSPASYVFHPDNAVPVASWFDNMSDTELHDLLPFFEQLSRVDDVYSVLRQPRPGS
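Assay system: SCP-1 catalytic fragment, aa 76-261 | Buffer or medium: Tris acetate buffer pH 5.5 with MgCl2 and Tween-20 | Compound: One concentration, 20 µM, with 1.0% DMSO | Also added: Phospho 17-mer peptide substrate | Signal: Absorbance at 630 nm | Incubation: 45 min enzyme reaction at room temperature | Measure: % inhibition of SCP-1 phosphate liberation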
DNMT1 block: blocks human DNA methyltransferase DNMT1; DNMT1 molecular beacon, Hinp1I cleavage, fluorescence; P26358; inhibition (reported as % activation of signal), % at 10 µM; 360,000 tested, 0.83% active; in the data active means inhibition above about 50%
F508del corr: correctors of CFTR F508del function in bronchial epithelial cells. CFBE cells, YFP halide quenching; stimulated with forskolin plus potentiator P3; % fluorescence drop versus neutral controls. activity (quench increase), % at 7.58 µM. 350,000 tested, 0.36% active. AID 720511;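 active means mean added fluorescence quench of at least 8% versus neutral control, with both replicates also reaching 8%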;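 further: cells transiently co-express mutant CFTR-F508del with the halide-sensitive YFP; corrector assay measuring rescue of mutant channel to the surface after 24 h compound exposure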
* hit, by the source's call. Only some compounds are listed: those with a hit (about 1.6% of all), similar ones and a draw of the others.

How did CN(C)CC(=O)N1[C@H](CO)[C@@H](c2ccc(C#CC3CC3)cc2)[C@@H]1C#N do in these assays?
F508del corr: 1

What do the screens show for `CCOc1cccc(C(=O)Nc2cccc(-c3nnc(-c4ccc(C)cc4)o3)c2)c1`?
LMPTP inh: 5; STEP block: 0; SUMO1 PPI mod: 0; Scp-1 inhibitor: -8; DNMT1 block: 66*

How did COCCCNc1cc(C)nc2ccccc12 do in these assays?
LMPTP inh: 26; STEP block: -1; SUMO1 PPI mod: 0; Scp-1 inhibitor: 0; DNMT1 block: 3

Results for CO[C@H]1CN(C)C(=O)c2cc(NC(=O)Nc3ccc4c(c3)OCO4)ccc2OC[C@@H](C)NC[C@H]1C ?
F508del corr: 3

What do the screens show for `Oc1ccc(-c2csc(Nc3cccc4ccccc34)n2)cc1O`?
LMPTP inh: 62*; STEP block: 3; SUMO1 PPI mod: 17; Scp-1 inhibitor: 11; DNMT1 block: 18; F508del corr: 2

How did CC(C)NC(=O)Nc1ccc2c(c1)C(=O)N([C@H](C)CO)C[C@@H](C)[C@H](CN(C)S(=O)(=O)c1ccc(Cl)cc1)OCCCC[C@H](C)O2 do in these assays?
F508del corr: 2

Results for CO[C@H]1CN(C)C(=O)c2cc(NC(=O)C3CC3)ccc2OC[C@H](C)N(CC2CCCC2)C[C@H]1C ?
F508del corr: -1

Results for O=C(N/N=C/c1cc(Br)cc([N+](=O)[O-])c1O)c1ccc(NC(=O)c2ccc(F)cc2)cc1 ?
LMPTP inh: 61*; STEP block: 98*; SUMO1 PPI mod: 6; Scp-1 inhibitor: 89*; DNMT1 block: -12; F508del corr: 0

What do the screens show for `O=C(CN1CCN(S(=O)(=O)c2ccc(Cl)cc2)CC1)c1ccc(O)c(O)c1`?
LMPTP inh: 59*; STEP block: 2; SUMO1 PPI mod: -1; Scp-1 inhibitor: 7; DNMT1 block: 3

What do the screens show for `CCNC(=O)[C@@H]1[C@@H](CO)[C@@H]2Cn3c(ccc(-c4ccccc4F)c3=O)[C@H]1N2Cc1cccnc1`?
F508del corr: 1

How did COc1cc(NCCCCCCN)c2ncccc2c1OC do in these assays?
LMPTP inh: 29; STEP block: 2; SUMO1 PPI mod: -12; Scp-1 inhibitor: -15; DNMT1 block: 62*; F508del corr: -6

What do the screens show for `COc1ccc(-c2c(C(C)=O)c(C)nc3sc4c(c23)NC(c2ccccc2)NC4=O)cc1` (stereo unspecified)?
LMPTP inh: -2; STEP block: 2; SUMO1 PPI mod: 40*; Scp-1 inhibitor: -7; DNMT1 block: 6

What do the screens show for `COc1ccccc1Nc1c([N+](=O)[O-])cc(C)cc1[N+](=O)[O-]`?
LMPTP inh: 3; STEP block: 5; SUMO1 PPI mod: -32; Scp-1 inhibitor: -5; DNMT1 block: 1; F508del corr: -2

What do the screens show for `CN(C(=O)c1ccccc1C(=O)OCC(=O)Nc1ccc(S(N)(=O)=O)cc1)c1ccccc1`?
LMPTP inh: -1; STEP block: -1; SUMO1 PPI mod: -1; Scp-1 inhibitor: 1; DNMT1 block: -2; F508del corr: 8.2*

Results for COc1cc(/C=C2\SC(=S)N(c3cccnc3)C2=O)ccc1O ?
LMPTP inh: 13; STEP block: 23; SUMO1 PPI mod: 109*; Scp-1 inhibitor: 13; DNMT1 block: 57*; F508del corr: 1
